# Hits are enriched below; roughly 2.8% of the tested compounds scored in any of these assays.
# NPY Y2 blocker: NPY-Y2 (human) receptor antagonism; NPY-Y2 expressing cells, antagonist mode; inhibition, % at 2.7 µM; 140,000 tested, 0.99% active; in the data active = inhibition above about 17%;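 also: 0% = vehicle with agonist challenge and 100% = reference antagonist with challenge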
# PGE2 EP2 inh: blocks the human prostaglandin E2 receptor EP2 | AID 1422 | 260,000 tested, 0.52% active | inhibition, % at 25 µM | P43116 | C6 glioma cells expressing human EP2, cAMP TR-FRET; cells stimulated with saturating PGE2;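 active = percent inhibition above 40 after rounding to a whole number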;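 also: rat C6 glioma host cells with rolipram phosphodiesterase inhibitor present; the protocol text gives 20 µM as final concentration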
# Target sequence (P43116 whole entry, looked up): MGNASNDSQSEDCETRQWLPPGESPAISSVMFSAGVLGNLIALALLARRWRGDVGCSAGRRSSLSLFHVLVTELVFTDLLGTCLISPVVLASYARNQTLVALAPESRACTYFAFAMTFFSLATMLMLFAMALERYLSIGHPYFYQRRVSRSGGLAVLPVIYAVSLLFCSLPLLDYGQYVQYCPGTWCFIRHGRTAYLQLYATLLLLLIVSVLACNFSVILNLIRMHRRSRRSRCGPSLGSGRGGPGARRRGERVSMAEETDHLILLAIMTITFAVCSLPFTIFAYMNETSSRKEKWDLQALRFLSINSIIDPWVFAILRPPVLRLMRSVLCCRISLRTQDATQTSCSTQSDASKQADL
# NPY2 pot ag: potentiates or activates human NPY-Y2 receptor; cells expressing NPY-Y2, potentiator/agonist read-out; activation, % at 3.6 µM; 220,000 tested, 0.45% active; AID 1359; in the data active = activation above about 27%;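 also: cells stimulated with NPY near EC25 plus isoproterenol at EC100; 0% = vehicle plus submaximal agonist and 100% = vehicle plus saturating agonist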
# NPY Y1 blocker: blocks the human neuropeptide Y Y1 receptor. inhibition, % at 3.6 µM. HEK293-CNG Y1 cells, membrane potential fluorescence; NPY at EC95, then isoproterenol. 200,000 tested, 1% active. P25929. AID 1040;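 active = inhibition above the campaign mean inhibition of all tested compounds plus 3 SD, cut at about 20% in these data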;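 also: 0% = DMSO wells given NPY plus isoproterenol and 100% = isoproterenol alone without NPY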
#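 Material: Y1- and CNG-channel-expressing HEK293 cells / Probe or stimulus: NPY 25 nM then isoproterenol 1 µM plus Ro 20-1724 25 µM / Doses: 3.6 µM single dose, DMSO 0.4% / Schedule: compound incubation 1 h at room temperature, readout 45 min post-stimulation / Signal: membrane potential fluorescence / Benchmarks: isoproterenol-only wells as full block versus NPY-plus-isoproterenol wells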
# EP2 modulator: modulators of human EP2 prostaglandin E2 receptor; EP2-expressing cells, cAMP HTRF FRET, PGE2 co-stimulation; induction, % at 25 µM; 260,000 tested, 0.83% active;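 active = compounds whose cAMP rise, as percent of the full-agonist control response, exceeds 60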;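 also: rat C6 glioma line stably carrying human EP2 under a CMV promoter; the protocol text gives 20 µM as final concentration; 100% = response of wells given 1 µM PGE2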
# NPY-Y1 PAM-ag: potentiators or agonists of human neuropeptide Y receptor Y1; P25929; NPY-Y1 expressing cells, potentiator/agonist activation; activation, % at 3.6 µM; 220,000 tested, 0.37% active; AID 1304; in the data active = activation above about 33%, passing the limit was not always enough;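 also: cells stimulated with NPY at EC10 then isoproterenol at EC100; 0% = low agonist plus stimulus and 100% = saturating agonist plus stimulus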
# EP2 confirm: EP2 receptor cAMP induction, counter-screens negative. shares compounds with EP2 modulator. C6 glioma EP2 cells, cAMP HTRF induction; plus low (about EC15) PGE2 agonist. calls only at 20 µM (by protocol). 1,300 tested, 47% active. AID 1080;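 active = cAMP induction above 50% in the main assay while under 30% in all four parallel counter assays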;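 also: rat C6 glioma cells stably expressing human EP2 receptor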
# * = called active by the depositor; i = inactive; x = no result given; + = active, no number; ! = a repeat was not active.
SMILES,NPY Y2 blocker,PGE2 EP2 inh,NPY2 pot ag,NPY Y1 blocker,EP2 modulator,NPY-Y1 PAM-ag,EP2 confirm
Cn1cc(C2=C(c3ccc(Cl)cc3Cl)C(=O)NC2=O)c2ccccc21,x,6,x,x,75*,x,+
CCc1c(-c2n[nH]c(=S)n2Cc2ccccc2)csc1C,3,6,17,0,51,10,i
COc1cc(OC)c(OC)cc1CN1CCCC(C(=O)c2sccc2C)C1 (configuration not stated),x,3,-32,x,10,12,x
O=S(=O)(Nc1ccccc1N1CCCCC1)c1ccc(Cl)s1,1,6,-12,6,69*,20,i
CCOC(=O)c1c(NC(=O)c2ccn(CC)n2)sc2c1CCCC2,2,11,-9,0,60,-40,i
O=C(COC(=O)c1ccc(S(=O)(=O)NCc2ccco2)cc1)NC1CCCCCC1,1,9,8,2,-3,16,x
C(=N/n1c2ccccc2c2ccccc21)/c1ccco1,1,12,2,0,65*,-7,+
O=c1[nH]c2cc3c(cc2cc1C(c1nnnn1C1CCCC1)N1CCc2ccccc21)OCO3 (configuration not stated),x,10,x,x,-16,x,x
CCCCC(CC)CN1CN(CC(CC)CCCC)CC(C)(N)C1 (configuration not stated),x,10,x,x,50,x,i
COc1cc(CN2CCC(C(=O)N3CCN(c4ccccc4F)CC3)CC2)cc(OC)c1OC,5,10,-3,1,79*,0,i
CCN(CC)C(=O)Cn1nc(-c2ccc(C)s2)cc(N)c1=O,x,2,x,x,-149,x,x
Cc1ccc(N=C(NO)c2nonc2N)c(C)c1,3,9,4,0,-7,-16,x
O=C(N1CCN(c2ccc(F)cc2)CC1)C12CC3CC(CC(C3)C1)C2,3,8,-17,15,-27,11,x
CCc1ccc2[nH]c(=O)c(CN(Cc3ccco3)Cc3nnnn3Cc3ccc(OC)cc3)cc2c1,x,7,x,x,-45,x,x
CC1CCC(C(C)C)C(OC(=O)Cn2c(-c3ccc(Cl)cc3)[n+](C)c3ccccc32)C1 (configuration not stated),x,2,-60,x,56,-61,x
Cc1ccccc1N=C1SCC(=O)N1Cc1ccccc1,6,12,16,3,67*,5,+
CCCNC(=S)N(Cc1cc2c(C)ccc(C)c2[nH]c1=O)C1CCCCC1,x,16,x,x,11,x,x
Brc1ccc(Cn2c(-c3ccc(Br)o3)nc3ccccc32)o1,29*,13,-26,29*,68*,-21,+
CCOC(=O)c1ccc2nc(C(F)(F)F)[nH]c(=O)c2c1,3,13,-3,9,73*,-7,i
Cn1c(/C=N/Nc2nc3ccccc3[nH]2)nc2ccccc21,x,7,2,1,-48,1,x
O=[N+]([O-])c1ccc(NCCNS(=O)(=O)c2ccccc2)c(C(F)(F)F)c1,-2,12,6,-3,-18,-12,x
O=C(O)NCc1ccccc1 (tested in a mixture with another compound),x,8,x,x,68*,x,+
CCn1ncc([C@@H]2C[C@H]3CN(Cc4cccc(Cl)c4)C(=O)[C@]34CCCN24)c1C,x,0,0,4,-20,5,x
CS(=O)(=O)N(CC(=O)Nc1cccnc1)c1ccc(Cl)c(C(F)(F)F)c1,x,11,x,x,-24,x,x
COC(=O)c1ccc(NC(=O)c2ccc(CN3CCOCC3)cc2)cc1,2,7,18,-10,-9,-2,x
SMILES,NPY Y2 blocker,PGE2 EP2 inh,NPY2 pot ag,NPY Y1 blocker,EP2 modulator,NPY-Y1 PAM-ag,EP2 confirm
C/C(=C\c1ccc(C(=O)O)cc1)c1ccc2c(c1)C(C)(C)CCC2(C)C,x,18,x,x,53,x,+
Brc1ccccc1Cn1c(-c2cscn2)nc2ccccc21,13,4,4,-3,80*,3,+
Cc1ccc(NC2=C(C(=O)c3ccccc3)N(C)S(=O)(=O)c3ccccc32)cc1,4,20,-1,2,66*,-5,i
Cc1ccc(S(=O)(=O)N/N=C/c2cccn2-c2ccc(Cl)cc2)cc1,5,9,-12,0,15,-49,x
O=C(Nc1ccc2c(c1)OCO2)c1cc2n(n1)C(C(F)(F)F)CC(c1ccc3c(c1)OCO3)N2 (configuration not stated),x,8,x,x,-82,x,x
CCCn1c(=N)n(CC(O)COc2ccc(C)cc2)c2ccccc21 (configuration not stated),x,15,-53,x,-48,-46,x
CN(C)c1nccc(N(Cc2ccccc2)Cc2ccccc2)c1C#N,22*,8,-37,66*,68*,-93,+
CC(C)(C)NCC(O)c1ccc(O)c(CO)c1 (configuration not stated),x,14,x,x,78*!,x,x
CCCN1CCN(c2ncnc3scc(C4COc5ccccc5O4)c23)CC1 (configuration not stated),x,2,-27,16,7,-37,x
CCOP(=O)(OCC)c1nc(-c2cccc3ccccc23)oc1NCc1ccc(OC)cc1,x,9,-3,-1,71*,0,i
CC(C)CCn1c(O)c(N=NC(=O)c2ccco2)c2ccccc21,7,1,17,-2,73*,22,i
CC1CCN(c2ccccc2NC(=O)c2ccc(C#N)cc2F)CC1,x,10,-7,7,59,-14,+
CCOC(=O)c1c(CC(C)C)csc1N,x,8,10,6,72*,7,i
CCSc1ccccc1C(=O)n1nnc2ccccc21,4,4,-14,7,68*,-8,i
Cn1ccnc1SCC(=O)c1cc2ccccc2o1,3,5,4,0,3,-12,x
Clc1ccc(-c2ccc(/C=N/Nc3cc(N4CCOCC4)nc(N4CCOCC4)n3)o2)cc1,8,5,13,-1,108*,1,+
N/C(CSc1nc(-c2ccccc2)c(-c2ccccc2)o1)=N\O,0,7,8,2,67*,-5,+
CCOc1cc(C2C(C(C)=O)=C(O)C(=O)N2CCCOC)ccc1O (configuration not stated),x,10,x,x,-24,x,x
COc1ccc(/C(O)=C2/C(=O)C(=O)N(CCCN3CCOCC3)C2c2cccs2)c(C)c1 (configuration not stated),x,11,x,x,-7,x,x
COc1ccc(C(=O)Nc2ccccc2N2CCCCC2)cc1[N+](=O)[O-],x,5,-21,4,52,-12,+
C=CCn1c(=O)c2c3c(sc2n2c(Nc4ccc(OC)cc4)nnc12)CCCC3,4,12,-11,-7,75*,-44,+
CCCN1C(=O)/C(=C2/C=Cc3ccccc3N2CC)SC1=S,x,6,11,-8,24,31,x
COC(=O)[C@H]1CN(C(=O)Cc2nonc2C)C[C@@H]1c1ccc(F)cc1,x,x,x,x,-35,x,x
